Bioassay records deposited in PubChem by Broad Institute.
CaV13 ICDI inh: Disruptors of the CACNA1D IQ motif to Ca2+-dependent inactivation inhibitor domain association, primary screening, Förster resonance energy transfer in intact living …; HEK cells, CFP/YFP FRET ICDI-IQ, plate reader, 10 min; percent FRET-ratio fall versus neutral wells; inhibition, % at 12.3 µM; hit rate 0.098% among 340,000;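 active = mean replicate inhibition of at least 30% and at least 1% of replicates passing that level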;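 note: 0% = median of the neutral control wells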
LANA-H2B inh: blocks KSHV LANA binding to histone H2A/H2B. inhibition, % (test concentration not listed). AID 2629. hit rate 0.6% among 320,000. Q9QR71. cell-free LANA-H2A/H2B peptide, fluorescence polarization; in the data active = inhibition mostly above about 10%, no sharp cut-off; inactive = mostly below about 6.7%
CAL PDZ FP-1: blocks peptide binding to human CAL PDZ domain; AID 504414; hit rate 0.02% among 330,000; purified CAL PDZ, TMR-peptide fluorescence polarization, 1 h; inhibition, % at 20 µM; Q9HD26;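 active = highest replicate inhibition of at least 40%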;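 note: plate controls were DMSO neutral control wells for no effect and unlabeled competitor peptide control wells for full effect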
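material = purified tagged CAL PDZ domain construct (CerCALP) | compound dosing = 20 µM, one dose | times = 1 h at RT | measured by = fluorescence polarization from S- and P-plane intensities, G-factor corrected | read-out = inhibition from polarization loss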
Keap1-Nrf2 PPI: inhibitors of human Keap1-Nrf2 protein-protein interaction | Keap1 Kelch-Nrf2 peptide fluorescence polarization, 1536-well | AID 504523 | Q14145 | inhibition, % at 9.4 µM | hit rate 0.15% among 340,000; in the data active = inhibition above about 12%;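 note: human Keap1 Kelch domain with fluorescein labeled Nrf2 9mer peptide probe; 0% = neutral control wells and 100% = peptide positive control; higher means more block of Keap1 binding to Nrf2 peptide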
Target sequence (Q14145 whole entry, looked up, the tested form may be a part): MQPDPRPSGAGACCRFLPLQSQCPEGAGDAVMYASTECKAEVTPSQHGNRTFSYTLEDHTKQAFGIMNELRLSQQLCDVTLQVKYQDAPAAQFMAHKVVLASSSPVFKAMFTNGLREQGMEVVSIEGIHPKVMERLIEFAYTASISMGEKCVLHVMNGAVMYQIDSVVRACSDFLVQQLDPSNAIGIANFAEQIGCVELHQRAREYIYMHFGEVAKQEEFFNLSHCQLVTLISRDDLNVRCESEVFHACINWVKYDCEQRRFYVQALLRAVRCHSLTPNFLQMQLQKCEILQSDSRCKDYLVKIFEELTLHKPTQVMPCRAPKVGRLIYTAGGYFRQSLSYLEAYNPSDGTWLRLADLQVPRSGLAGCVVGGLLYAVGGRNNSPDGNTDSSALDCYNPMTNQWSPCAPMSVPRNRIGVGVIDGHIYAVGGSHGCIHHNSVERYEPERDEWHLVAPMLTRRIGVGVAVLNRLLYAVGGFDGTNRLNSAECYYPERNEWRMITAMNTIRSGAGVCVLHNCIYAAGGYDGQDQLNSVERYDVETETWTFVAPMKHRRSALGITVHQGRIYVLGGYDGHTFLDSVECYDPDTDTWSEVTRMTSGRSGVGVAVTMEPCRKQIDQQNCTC
LANA DNA inh: inhibitors of KSHV LANA C-terminal domain DNA binding; MBP-C-LANA/FAM-LBS DNA binding, fluorescence polarization; inhibition, % at 9 µM; hit rate 0.078% among 340,000; AID 504423;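 active = highest replicate inhibition at or above 60% at 9 µM, even if other replicates fall short; inactive = all replicates below 60% inhibition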;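 note: 0% = neutral control wells and 100% = 4 µM acridine orange control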
CAL PDZ FP-2: CAL PDZ (human) peptide binding inhibition; Q9HD26; purified CAL PDZ, TMR-peptide fluorescence polarization, 1 h; inhibition, % at 24.9 µM; hit rate 0.92% among 300,000; AID 602252;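 active = mean inhibition of at least 30% with at least half of replicates also reaching 30%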;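 note: 0% = DMSO neutral control and 100% = excess unlabeled competitor peptide PRC23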
Keap1 Kelch bind: Keap1 (human) Kelch domain binding; shares compounds with Keap1-Nrf2 PPI; Keap1 Kelch thermal shift, delta Tm; stronger effect = higher value; hit rate 8% among 400; max delta Tm, degrees C; in the data active = max delta Tm above about 0.48 degrees C
Dye-only ctr: counter-screen for Keap1 thermal shift hits: dye-only artifacts | shares compounds with Keap1-Nrf2 PPI | Sypro Orange dye-only thermal melt, no protein, delta Tm; top dose 26 µM | delta Tm, degrees C (test concentration not listed) | 140 tested, under 10 active | AID 651858;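 active = at highest dose tested, delta Tm positive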
Starred values were filed as active, the others as inactive; . = no result shown; ! = not confirmed by another sample. The list is not random: actives were taken first. Their share in the collection is about 1.5%.

SMILES | CaV13 ICDI inh | LANA-H2B inh | CAL PDZ FP-1 | Keap1-Nrf2 PPI | LANA DNA inh | CAL PDZ FP-2 | Keap1 Kelch bind | others
CN1CCC2(CC1)C1CN(C)CC=C1C(C#N)=C(N)C2(C#N)C#N (centres undefined) | -8 | 12 | 0 | 14*! | 40 | 0 | -0.14
Cc1ccc(C2=C(O)C(=O)C(c3ccc(C)cc3)=C(O)C2=O)cc1 | -6 | . | 1 | 3 | 2 | 1 | .
CCN(CC)C(=O)[C@H]1C[C@@H]2[C@H](C[C@@H](c3ccccc3)[C@H]1C)N(c1ccc(F)cc1)C(=O)N2CCCOc1ccccc1 | -4 | . | . | . | . | . | .
O=C(C(=O)N1CCN(S(=O)(=O)c2ccc(F)cc2)CC1)c1cccc(C(F)(F)F)c1 | -10 | . | . | . | . | . | .
CCOC(=O)C(C)(C)N(Cc1ccccc1C)S(=O)(=O)c1ccc(Cl)c([N+](=O)[O-])c1 | -5 | -6 | 0 | 27* | 0 | 0 | -0.13 | Dye-only ctr=-27
Cc1ccc(C(=O)O)cc1-c1ccc(/C=C2\SC(=O)N(CC(=O)Nc3ccccc3)C2=O)o1 | -4 | 2 | -4 | 1 | 8 | 4 | .
O=C1C=CC(=O)c2c(O)c(N3CCN(CCOCCO)CC3)c(Br)c(O)c21 | -3 | . | 7 | 25* | 10 | 4 | 0.08
C=CCCC(=O)N1C[C@H]2CCN(C)[C@H]2C[C@H]1c1ccccc1Br | -5 | . | . | . | . | . | .
CC(C)Cn1c(N)c(C(=O)CSc2nnc(-c3ccco3)n2C)c(=O)n(C)c1=O | -5 | 5 | -1 | 68* | . | . | 0.03
CCN(CC)C(=O)c1nc(-c2cccc3ccccc23)no1 | -5 | . | . | . | . | . | .
COc1ccc2noc3c2c1C(=O)c1ccccc1-3 | -77 | 167* | 27 | 106* | 130* | 1 | 0.04 | Dye-only ctr=6.2*
C=CCn1c(Sc2ncc([N+](=O)[O-])s2)n[nH]c1=O | 0 | 0 | 0 | 19* | 2 | . | -0.09 | Dye-only ctr=-28
CCOC(=O)C1=C(CSc2nc3c(cc2C#N)CN(C)CC3)OC(N)=C(C#N)C1c1ccncc1 (centres undefined) | -5 | 12 | -1 | 17* | 35 | -6 | 0.08
COc1ccc(/C=c2\s/c(=C(/C#N)C(=O)NCc3ccco3)n(-c3ccccc3)c2=O)cc1 | -14 | 1 | 1 | 13* | 13 | -2 | -0.02
COc1ccccc1C(=O)C1CCCN(C(=O)CN2CCCCC2=O)C1 (centres undefined) | -18 | 0 | -2 | 2 | 0 | 2 | .
CCC1OC2(C)OC(=N)C1(C#N)C(C#N)(C#N)C2c1ccccc1 (centres undefined) | -3 | 5 | -1 | 31* | 63* | -4 | -0.08 | Dye-only ctr=-22
CCCCCSc1nnc2c(n1)OC(C)N(C(C)=O)c1ccccc1-2 (centres undefined) | -5 | -3 | 0 | 13* | 0 | -2 | -0.03
COc1ccc(C(C(=O)NC(C)(C)C)n2c(-c3ccc(C(F)(F)F)cc3)nc3ccccc32)cc1 (centres undefined) | -9 | . | . | . | . | . | .
Cc1ccc2nc(-c3ccccn3)c(N)n2c1 | -4 | . | . | . | . | . | .
Clc1ccccc1-c1cc2nc(NCc3ccco3)ccn2n1 | -5 | . | . | . | . | . | .
COc1ccc(NS(=O)(=O)c2ccc(F)c(Cl)c2)cn1 | -9 | 5 | -1 | 21* | 32 | -1 | -0.07
O=C(CN1C(=O)NC2(CCCC2)C1=O)Nc1ccc(Cl)cc1F | -3 | -3 | -2 | 0 | 0 | -4 | .
COC(=O)c1cc2c(c3c4cc(OC)ccc4n(C(=O)c4ccccc4)c13)C(=O)N(Cc1ccco1)C2 | -9 | . | . | . | . | . | .
Cc1sc2ccccc2[n+]1CC(=O)c1ccccc1 | . | 0 | -1 | 22* | 11 | . | -0.12
S=C1SCN(CC2CC2)CN1CC1CC1 | -5 | 5 | 2 | 33* | 33 | -4 | -0.15
SMILES | CaV13 ICDI inh | LANA-H2B inh | CAL PDZ FP-1 | Keap1-Nrf2 PPI | LANA DNA inh | CAL PDZ FP-2 | Keap1 Kelch bind | others
C=CCOc1ccc(C2OC34CCCCC3C(C#N)(C#N)C2(C#N)C(=N)O4)cc1 (centres undefined) | . | 10 | 0 | 11* | 36 | 4 | -0.08 | Dye-only ctr=-27
CCCCc1c(-c2ccccc2OC)ncn1C1CCCCC1 | -6 | . | . | . | . | . | .
C=CCn1c(=O)/c(=C/c2ccsc2)s/c1=C(\C#N)C(=O)NCCN1CCOCC1 | -6 | . | 0 | 13* | -3 | . | -0.15
COc1ccccc1CC(=O)NC1CCCc2ccccc21 (centres undefined) | 0 | 3 | -1 | -7 | 0 | 1 | .
Cc1cccn2c(=O)c3cc(S(=O)(=O)c4ccccc4)c(=N)n(Cc4cccnc4)c3nc12 | 3 | -1 | -6 | 20* | 31 | -12 | -0.02
CCn1c(O)c(/C=C2\C=Nc3ccccc32)sc1=Nc1ccc(C)cc1 | -11 | 3 | -1 | -5 | 1 | -7 | .
COc1ccc(C(C)=NNc2ccc([N+](=O)[O-])cc2S(=O)(=O)Nc2ccccc2C(=O)O)c(OC)c1 | -18 | -6 | 0 | 32* | 14 | 0 | 3.3* | Dye-only ctr=-21
O=S1(=O)CC(N2CC=CC2)CN1Cc1ccc(F)cc1 (centres undefined) | -11 | . | . | . | . | . | .
CC(=O)NCCc1ccc(C(=O)COC(=O)c2cccs2)cc1 | -5 | . | . | . | . | . | .
Cn1nc(C(=O)NNC(=O)Cc2ccc(S(=O)(=O)N3CCOCC3)s2)c2ccccc2c1=O | -16 | . | 0 | 32* | 20 | . | -0.18 | Dye-only ctr=-28
COC(=O)C(C(=O)OC)c1cc2c(cc1CNS(=O)(=O)c1ccc(C)cc1)OCO2 | -10 | . | . | . | . | . | .
Cc1ccc(N(CC(=O)NC(C)C)C(=O)CCC(=O)Nc2nccs2)c(C)c1 | -13 | 0 | 0 | -2 | 1 | -7 | .
C(=NNc1ccc2ccccc2n1)c1ccccn1 | -12 | . | . | . | . | . | .
CCn1c(C)nc2cc(C(=O)N/N=C(\C)c3ccccc3O)ccc21 | -1 | 0 | -2 | 3 | -1 | -6 | .
COc1ccc(OC)c2c1C(=O)c1ccccc1C2=O | -14 | 15 | . | . | . | . | .
Cc1ccnc(NC(=O)CCC(=O)N(CC(=O)NC(C)(C)C)c2ccc3c(c2)OCO3)c1 | -3 | 3 | -3 | 2 | -1 | -2 | .
O=c1[nH]c(/C=C/c2cccc3ccccc23)nc2ccccc12 | 0 | -2 | 1 | 17* | 35 | . | -0.02 | Dye-only ctr=-22
Cc1ccc(/C=N/Nc2ccc(C(=O)O)cc2)s1 | -3 | -3 | 0 | -1 | 0 | 1 | .
CCn1nnnc1SCC(=O)N(C)C1CCS(=O)(=O)C1 (centres undefined) | -15 | 6 | 1 | 37* | 15 | . | -0.13
CCSc1nc(O)cc(=O)[nH]1 | -19 | 1 | 2 | 0 | 0 | -9 | .
Cc1ccc(S(=O)(=O)Nc2cccc(S(=O)(=O)Nc3ccccc3C(=O)O)c2)c(C)c1 | -3 | 6 | 0 | 16* | 0 | -7 | 1.1*
CC[C@@]1(O)C(=O)OCc2c1cc1n(c2=O)Cc2cc3c(CN(C)C)c(O)ccc3nc2-1 | -51 | 68* | 0 | 78* | 131* | -3 | -0.08
